From article PMC5621377 (Clinical cancer research : an official journal of the …, 2016)
Like-named read-outs stand apart in the source and are kept apart here.

What was measured:
[1] = Pharmacokinetics, plasma LC-MS/MS, non-compartmental analysis; type: in vivo, human; conditions: AUC0–24 on Days 1 and 18/21 of Cycle 1, 600 mg/day dose
Method in brief: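 Oral daily dosing at 50–1,200 mg/day. On Cycle 1 Days 1 and 18/21, blood was drawn pre-dose and at 0.5, 1, 2, 4, 6, 8 and 24 h, with further trough days. Parent drug and a metabolite in plasma were measured by validated LC-MS/MS (LLOQ 1.0 ng/mL). Non-compartmental analysis was used. Dose proportionality was fitted as ln(Cmax or AUC0–24) = α + β ln(dose). T1/2,acc came from the accumulation ratio; steady state was judged from troughs.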

[2] = tested on: hormone receptor-positive breast cancer; conditions: cited from earlier work

Row | SMILES | metabolite exposure relative to parent drug [1] | median progression-free survival ([2]; in combination with fulvestrant) | median progression-free survival ([2]; in combination with letrozole)
1 | CNC(=O)c1cc2cnc(Nc3ccc(N4CCNCC4)cn3)nc2n1C1CCCC1 [LEQ803] | approximately 10% |  | 
2 | CC(=O)c1c(C)c2cnc(Nc3ccc(N4CCNCC4)cn3)nc2n(C2CCCC2)c1=O [palbociclib] |  | improved median progression-free survival | improved median progression-free survival
